Biofilm kill mix: mixture kills Candida albicans biofilm cells. C. albicans biofilm persisters + clotrimazole, fluorescence viability; primary screen in compound mixtures of four per well. inhibition, % at 7.6 µM. 120,000 compounds, 0.02% hits. AID 1242;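 active = inhibition above 30.3% in the primary screen of four-compound pools, then above 30% when the compound was retested; inconclusive = passed the primary limit but could not be retested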;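 also: compounds exposed to preformed 24 h biofilms for 48 h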
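Test system: C. albicans biofilms. Buffer or medium: RPMI/MOPS medium, pH 7.0. Timing: 48 h compound exposure at 37 °C. Technique: Alamar Blue fluorescence. Evaluation: percent inhibition of biofilm viability.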
RGS7-Gao: modulates binding of RGS7 to human Galphao; Multiplexed bead flow cytometry; actives lie on both sides; 220,000 compounds, 0.35% hits; P09471; AID 1439; binding response (% of control), % at 10 µM; in the data active = binding response below about 49% or above about 150%; inconclusive = no clear call, values can overlap the other calls; inactive = in between;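 also: fluorescent Galphao held in activated GDP-AlF4 state binding bead-coupled RGS7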
Target sequence (P09471 whole entry, looked up): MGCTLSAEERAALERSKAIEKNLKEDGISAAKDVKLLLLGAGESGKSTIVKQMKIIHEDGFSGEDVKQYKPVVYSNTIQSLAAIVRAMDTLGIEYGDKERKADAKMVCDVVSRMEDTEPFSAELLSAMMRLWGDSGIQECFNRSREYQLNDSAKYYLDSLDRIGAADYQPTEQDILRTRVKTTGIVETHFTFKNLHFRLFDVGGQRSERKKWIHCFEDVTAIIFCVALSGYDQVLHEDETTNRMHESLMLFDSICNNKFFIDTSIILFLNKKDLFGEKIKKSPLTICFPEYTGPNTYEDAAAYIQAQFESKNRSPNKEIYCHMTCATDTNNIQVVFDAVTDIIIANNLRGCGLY
RGS16-Gao HTS: modulates binding between human RGS16 and Galphao; bead-based flow cytometry RGS16-Galphao binding, fluorescence; actives lie on both sides; O15492+P09471; 220,000 compounds, 0.38% hits; binding response (% of control), % at 10 µM;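 also: Galphao activated by GDP with aluminum fluoride before binding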
Target sequence (O15492 whole entry, looked up): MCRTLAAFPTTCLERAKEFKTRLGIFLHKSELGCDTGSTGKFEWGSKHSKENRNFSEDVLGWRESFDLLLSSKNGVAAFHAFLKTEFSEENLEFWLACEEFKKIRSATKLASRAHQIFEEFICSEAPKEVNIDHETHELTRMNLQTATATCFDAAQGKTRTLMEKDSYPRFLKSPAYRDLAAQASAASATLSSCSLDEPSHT
Target sequence (P09471 whole entry, looked up): as the sequence (P09471 whole entry, looked up) above
RGS4-Gao reg: modulates binding of RGS4 to human Galphao; P09471; Multiplexed bead flow cytometry; actives lie on both sides; binding response (% of control), % at 10 µM; 220,000 compounds, 0.33% hits; AID 1415; in the data active = binding response below about 49% or above about 150%; inactive = in between;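 also: fluorescent Galphao activated with aluminum fluoride binding bead-coupled RGS4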
RGS8-Gao: human RGS8-Galphao interaction regulation; P09471; multiplexed bead flow cytometry, RGS8-Galphao binding; actives lie on both sides; response (percent of control binding), % at 10 µM; 220,000 compounds, 0.34% hits; in the data active = response below about 60% or above about 140%; inactive = in between;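 also: Galphao activated as the GDP aluminium fluoride complex binding bead-coupled RGS8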
RGS4-Gao HTS: RGS4-Galphao interaction regulator (human) | 1,600 compounds, 99% hits | RGS4–Galpha-o binding response, % at 10 µM | AID 1504 | multiplexed bead flow cytometry, RGS–Galpha-o binding | shares compounds with RGS16-Gao HTS;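 also: fluorescently labeled Galpha-o bound to GDP with aluminium fluoride binding biotinylated RGS beads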
Avidin counter: counter-screen: compounds disrupting biotin binding to avidin beads; shares compounds with RGS16-Gao HTS; streptavidin beads, fluorescein-biotin binding, flow cytometry; inhibition, % at 10 µM; 1,700 tested, under 10 active; AID 1783;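 active = inhibition above 50%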;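 also: median green fluorescence of gated singlet beads compared with DMSO control wells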
RGS8-Gao confirm: confirmation of regulators of human RGS8-Galphao interaction. 1,700 compounds, 3% hits. bead-based flow cytometry RGS8-Galphao binding, fluorescence; actives lie on both sides. AID 1836. shares compounds with RGS16-Gao HTS. binding response (% of control), % at 10 µM; in the data active = binding response below about 72% or above about 130%; inactive = in between;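 also: Galphao activated as GDP AlF4 complex before binding bead RGS8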
RGS7-Gao confirm: RGS7-Galphao interaction regulation, single point confirmation. shares compounds with RGS16-Gao HTS. bead-based flow cytometry RGS7-Galphao binding; actives lie on both sides. response (percent of control binding), % at 10 µM. 1,700 compounds, 7.8% hits. AID 1837; in the data active = response below about 75% or above about 130%; inactive = in between;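 also: fluorescent Galphao activated with GDP and aluminum fluoride binding bead-coupled RGS7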
RGS16-Gao single: RGS16-Galphao interaction regulation, single point confirmation | shares compounds with RGS16-Gao HTS | bead-based flow cytometry, RGS16-Galphao binding; actives lie on both sides | response (% of control binding), % at 10 µM | 1,700 compounds, 4% hits | AID 1838; in the data active = response below about 74% or above about 130%; inactive = in between;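 also: Galphao activated as the GDP aluminium fluoride complex binding bead-coupled RGS16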
RGS4-Gao confirm: RGS4-Galphao interaction regulation, single point confirmation | RGS4-Galphao binding, multiplexed bead flow cytometry; actives lie on both sides | 1,700 compounds, 4% hits | shares compounds with RGS16-Gao HTS | binding response (% of control), % at 10 µM; in the data active = binding response below about 74% or above about 130%; inactive = in between
RGS19-Gao conf: RGS19-Galphao interaction regulation, single point confirmation; shares compounds with RGS16-Gao HTS; bead-based flow cytometry RGS19-Galphao binding; actives lie on both sides; response (percent of control binding), % at 10 µM; 1,700 compounds, 5% hits; AID 1841; in the data active = response below about 50% or above about 160%; inactive = in between
A number is an active result; – = inactive; ? = inconclusive; · = no result given; [ ] = remark or other dose. Rows were chosen to be rich in hits. Some 0.74% of all compounds tested hit in one or more screens of this group. Unless noted, no rule for the calls is given here.

SMILES	Biofilm kill mix	RGS7-Gao	RGS16-Gao HTS	RGS4-Gao reg	RGS8-Gao	RGS4-Gao HTS	Avidin counter	RGS8-Gao confirm	RGS7-Gao confirm	RGS16-Gao single	RGS4-Gao confirm	RGS19-Gao conf
C=C(C)CC(NCCc1ccccc1)c1ccco1 (stereo not drawn)	–	–	–	155.8[activator]	–	·	–	–	–	–	–	–
CC(C)Oc1ccc(C(CC(=O)O)NC(=O)c2cccs2)cc1 (stereo not drawn)	·	·	·	·	·	·	–	–	–	–	–	–
NC(=O)CCC(NS(=O)(=O)c1ccc(Cl)cc1)C(=O)NCc1ccc(Cl)cc1 (stereo not drawn)	–	–	6.5	–	–	90	–	–	–	–	–	–
COc1ccc(-n2ccnc2SCC(=O)NCc2ccc(F)cc2)c(OC)c1	–	–	–	–	–	·	·	·	·	·	·	·
CC(C)Sc1nc2ccc(N3C(=O)C4CCCCC4C3=O)cc2s1 (stereo not drawn)	–	–	20.7	–	–	88.3	–	–	–	–	–	–
C/C(=N/NC(=O)c1cccs1)c1cccc(NC(=O)C2CC2)c1	·	–	–	–	–	·	·	·	·	·	·	·
COc1ccc(-c2noc(CCC(=O)O)n2)cc1	–	–	–	–	–	·	·	·	·	·	·	·
Cc1ccc(OCCn2nc3ccccc3n2)c(C)c1	·	192[activator]	–	–	–	121	–	–	–	–	–	–
CC(=O)COC(=O)CNC(=O)c1ccc(Br)cc1	·	–	·	–	167[activator]	138	·	·	·	·	·	·
Cc1cc(C)nc(NC(=NCCc2c[nH]c3ccccc23)NC(=O)Nc2ccc(Cl)c(Cl)c2)n1	–	–	13.0	–	–	107.8	–	–	–	–	–	–
O=C(CNCCN1CCOCC1)Nc1ccccc1Sc1ccccc1	–	–	227.3[activator]	–	–	109.9	–	–	–	–	–	–
CCCn1c(N)nc2ccccc21	·	–	–	–	144[activator]	115	–	–	–	–	–	–
O=C(NCCN1CCN(S(=O)(=O)c2ccc([N+](=O)[O-])cc2)CC1)C(=O)Nc1ccccc1	–	221[activator]	–	–	–	131	–	–	–	–	–	–
CCCc1cc(-c2nc(-c3ccc(Cl)cc3)cs2)ccn1	·	–	–	–	–	·	·	·	·	·	·	·
CCC1CCC(c2nnc(-c3ccc(Br)cc3)o2)CC1 (stereo not drawn)	–	–	13.3	–	–	89.3	–	–	–	–	–	–
Cc1ccc(C2=N/C(=C\N3CCCCC3)C(=O)O2)cc1	·	168.6[activator]	204.3[activator]	197.7[activator]	–	·	–	–	–	–	–	–
COc1ccc(Br)cc1/C=N/NC(=O)CN1CCN(Cc2ccccc2)CC1	–	?	–	–	–	·	·	·	·	·	·	·
Cn1c(=O)c2c(nc(N3CCc4ccccc4C3)n2Cc2ccccc2F)n(C)c1=O	·	–	–	–	–	·	·	·	·	·	·	·
COc1cc2c(cc1NC(=S)NC(=O)/C=C/c1ccco1)oc1ccccc12	–	–	21.1	–	–	102.6	–	–	–	–	–	–
Cc1ccc(OCCN2C(=O)c3ccccc3C2=O)c(C)c1	·	–	–	–	–	·	·	·	·	·	·	·
Cc1nn(-c2cc(C(F)(F)F)ccc2Cl)c2nc(C(Cl)(Cl)Cl)[nH]c(=O)c12	–	?	–	–	–	·	·	·	·	·	·	·
C#CCn1c(=NC(=O)c2cc(-c3cccs3)nc3ccccc23)sc2cc(S(N)(=O)=O)ccc21	–	34.1	–	–	47.3	79.7	–	–	–	–	–	–
COc1ccc(N(CC(=O)Nc2ccc(F)c(Cl)c2)S(=O)(=O)c2c(C)noc2C)cc1	·	–	–	–	–	·	·	·	·	·	·	·
CCCCNC(=O)O/N=C(\N)CS(=O)(=O)C(C)(C)C	–	?	–	–	–	·	·	·	·	·	·	·
O=C(NC1CCCCC1)c1ccc(N2CCCC2=O)cc1	·	–	211.1[activator]	–	–	108.2	·	·	·	·	·	·
Cc1cc(-c2csc(N)n2)c(C)n1-c1ccc(Cl)c(Cl)c1	–	–	–	–	–	·	·	·	·	·	·	·
O=C(CN1CCN(c2ccccc2O)CC1)NC(c1ccccc1)c1ccccc1	–	–	243.7[activator]	–	–	114.4	–	–	–	–	–	–
COc1ccc(Cc2nc(-c3ccc(Cl)cc3)no2)cc1	·	–	–	–	–	·	·	·	·	·	·	·

Screening data as filed in PubChem.
